# Reference: ChEMBL document CHEMBL4364290, “Light-controlled inhibition of BRAFV600E kinase” (Eur J Med Chem, 2019)
# Activity calls are given as the source filed them. The calls are words filed in the database; no cut-off is given here.
# Assays:
# [1] = target: T1, Serine/threonine-protein kinase B-raf (Homo sapiens, UniProt P15056, V600E); assay: Inhibition of human recombinant N-terminal GST/His6-tagged BRAF V600E mutant (Q417 to H766 residues) expressed in Sf9 insect cells using MEK1 as substrate measured after 1 hr using preheated compound at 60 degC for 30 mins by Western blot analysis
# [2] = Absorption property of the compound in pH 7.5 tris HCl buffer assessed as maximum absorption wavelength; assay type: physicochemical
# In short: (§1)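 λmax of the trans isomer recorded in DMSO and in BRAF assay buffer.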
# [3] = Drug isomerization in DMSO-d6 assessed as cis isomer level at PSS at 2 mg/ml irradiated at 365 nm light measured immediately by 1H-NMR spectroscopic analysis
# [4] = Drug isomerization in DMSO-d6 irradiated at 365 nm assessed as cis isomer level at PSS at 2 mg/ml measured after 90 mins under room temperature by 1H and 19F-NMR spectroscopic analysis
# [5] = Drug isomerization in DMSO-d6 irradiated at 365 nm assessed as cis isomer level at PSS at 2 mg/ml measured after 60 mins under room temperature by 1H and 19F-NMR spectroscopic analysis
# [6] = Absorption property of the compound in DMSO assessed as maximum absorption wavelength; assay type: physicochemical; in short: as §1
# [7] = Stability of the compound in DMSO-D6 at 2 mg/ml by 1H-19F NMR analysis; assay type: physicochemical; settings: read-out: Stability
# [8] = Half life of the compound in pH 7.5 tris HCl buffer at 2 mg/ml measured at room temperature under 365 nm light irradiation using trans-isomer form of compound by 1H-19F NMR spectroscopic analysis
# In short: (§2)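 Cis isomer generated by 365 nm irradiation to PSS; half-life of thermal cis-to-trans relaxation followed at room temperature in DMSO, in BRAF assay buffer, or in 1:1 BRAF assay buffer/acetonitrile where solubility required.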
# [9] = target: T1, Serine/threonine-protein kinase B-raf; assay: Inhibition of human recombinant N-terminal GST/His6-tagged BRAF V600E mutant (Q417 to H766 residues) expressed in Sf9 insect cells using MEK1 as substrate measured after 1 hr using light irradiated compound at 365 nm for 45 mins by Western blot analysis
# [10] = Half life of the compound in DMSO-d6 at 2 mg/ml measured at room temperature under 365 nm light irradiation using trans-isomer form of compound by 1H-19F NMR spectroscopic analysis; in short: as §2
# [11] = Drug re-isomerization in DMSO-d6 assessed as cis isomer level at PSS at 2 mg/ml measured after 20 hrs under dark condition at room temperature using irradiated compound by 1H-NMR spectroscopic analysis
# [12] = Drug isomerization in DMSO-d6 irradiated at 365 nm assessed as cis isomer level at PSS at 2 mg/ml measured after 120 mins under room temperature by 1H and 19F-NMR spectroscopic analysis
# [13] = Half life of the compound in pH 7.5 tris HCl buffer/acetonitrile at 2 mg/ml measured at room temperature under 365 nm light irradiation using trans-isomer form of compound by 1H-19F NMR spectroscopic analysis; in short: as §2
# [14] = Drug isomerization in DMSO-d6 irradiated at 365 nm assessed as rate of thermal relaxation measured as cis isomer level at PSS at 2 mg/ml measured after 2.5 hrs storage in dark at room temperature by 1H-NMR spectroscopic analysis
# [15] = Drug isomerization in DMSO-d6 irradiated at 365 nm assessed as rate of thermal relaxation measured as cis isomer level at PSS at 2 mg/ml measured after 70 hrs storage in dark at room temperature by 1H-NMR spectroscopic analysis
# [16] = Drug isomerization in DMSO-d6 irradiated at 365 nm assessed as cis isomer level at PSS at 2 mg/ml measured after 100 mins under room temperature by 1H and 19F-NMR spectroscopic analysis
# [17] = Drug isomerization in DMSO-d6 irradiated at 365 nm assessed as cis isomer level at PSS at 2 mg/ml measured after 70 mins under room temperature by 1H and 19F-NMR spectroscopic analysis
# [18] = Drug isomerization in DMSO-d6 irradiated at 365 nm assessed as cis isomer level at PSS at 2 mg/ml measured after 135 mins under room temperature by 1H and 19F-NMR spectroscopic analysis
# [19] = Drug isomerization in DMSO-d6 irradiated at 365 nm assessed as cis isomer level at PSS at 2 mg/ml measured after 75 mins under room temperature by 1H and 19F-NMR spectroscopic analysis
# [20] = Thermal re-isomerization in bovine plasma assessed as trans-isomer formation at 10 uM measured after 1 hr at 37 degC using pre-irradiated compound at 365 nm light for 1 hr by LCMS analysis; assay type: ADME, cell-free, Bos taurus; settings: cattle
# [21] = Drug isomerization in bovine plasma at 10 uM measured after 20 hrs at 37 degC by LCMS analysis; assay type: ADME, cell-free, Bos taurus; settings: cattle
# [22] = tested on: Serine/threonine-protein kinase B-raf (Homo sapiens), P15056 [V600E]; assay: Inhibition of BRAF V600E mutant in human SK-MEL-28 using peptide as substrate using irradiated compound at 365 nm light for 45 mins by STK-Pamchip array-based method; assay type: cell-based
# In short: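 SK-Mel-28 cell lysates treated with DMSO control or inhibitor, either dark (thermally adapted) or irradiated with 365 nm light; kinase activity profiled on PamGene STK peptide chips.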
# T1 sequence (P15056 2-766 V600E limits assumed): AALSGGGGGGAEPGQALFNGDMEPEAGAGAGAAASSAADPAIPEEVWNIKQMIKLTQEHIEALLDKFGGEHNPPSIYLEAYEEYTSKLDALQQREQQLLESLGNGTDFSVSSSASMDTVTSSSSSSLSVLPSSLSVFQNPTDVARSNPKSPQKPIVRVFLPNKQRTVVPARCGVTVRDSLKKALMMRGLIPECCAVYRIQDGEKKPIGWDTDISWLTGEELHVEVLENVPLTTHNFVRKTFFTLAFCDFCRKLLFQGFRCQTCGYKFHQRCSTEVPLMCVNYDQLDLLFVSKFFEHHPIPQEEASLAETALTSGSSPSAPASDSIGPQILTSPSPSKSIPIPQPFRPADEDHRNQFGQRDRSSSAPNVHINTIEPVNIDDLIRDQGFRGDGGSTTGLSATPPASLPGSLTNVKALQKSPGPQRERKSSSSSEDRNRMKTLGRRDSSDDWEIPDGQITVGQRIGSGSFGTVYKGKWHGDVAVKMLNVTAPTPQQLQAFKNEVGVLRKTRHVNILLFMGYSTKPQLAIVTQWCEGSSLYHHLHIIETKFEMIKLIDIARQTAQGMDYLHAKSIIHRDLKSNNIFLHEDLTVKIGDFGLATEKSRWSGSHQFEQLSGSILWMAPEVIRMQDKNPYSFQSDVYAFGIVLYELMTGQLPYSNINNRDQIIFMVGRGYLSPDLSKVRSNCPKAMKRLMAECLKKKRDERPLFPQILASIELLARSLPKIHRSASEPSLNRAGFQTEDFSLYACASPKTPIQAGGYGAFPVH
# Chain of Serine/threonine-protein kinase B-raf (Homo sapiens), P15056 [V600E] (P15056 whole entry V600E): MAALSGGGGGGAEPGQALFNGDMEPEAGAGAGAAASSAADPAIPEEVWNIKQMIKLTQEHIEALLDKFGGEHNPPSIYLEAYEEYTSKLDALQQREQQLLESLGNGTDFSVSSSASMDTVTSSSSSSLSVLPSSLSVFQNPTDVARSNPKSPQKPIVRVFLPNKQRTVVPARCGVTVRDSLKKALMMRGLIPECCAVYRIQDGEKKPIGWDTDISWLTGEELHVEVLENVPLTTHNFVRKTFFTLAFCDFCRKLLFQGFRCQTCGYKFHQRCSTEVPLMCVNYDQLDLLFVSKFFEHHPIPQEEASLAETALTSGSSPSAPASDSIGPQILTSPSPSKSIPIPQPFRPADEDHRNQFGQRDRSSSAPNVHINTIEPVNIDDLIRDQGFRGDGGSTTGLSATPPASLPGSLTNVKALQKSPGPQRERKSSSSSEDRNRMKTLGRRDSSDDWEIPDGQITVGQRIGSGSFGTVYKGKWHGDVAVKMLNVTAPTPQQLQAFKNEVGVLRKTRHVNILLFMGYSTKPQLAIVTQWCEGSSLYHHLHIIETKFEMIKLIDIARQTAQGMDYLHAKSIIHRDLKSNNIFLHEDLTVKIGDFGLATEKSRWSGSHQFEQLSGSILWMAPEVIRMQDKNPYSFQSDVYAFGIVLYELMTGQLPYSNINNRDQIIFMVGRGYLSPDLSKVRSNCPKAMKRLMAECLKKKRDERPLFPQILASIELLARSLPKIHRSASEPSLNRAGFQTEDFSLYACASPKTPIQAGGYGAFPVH
Structure (SMILES),IC50 [1],Activity [2],Drug metabolism [3],Activity [6],remaining at 2 mg/ml [7],IC50 [9],T1/2 [10],Drug metabolism [11],T1/2 [13],also measured
COc1ccc(/N=N/c2cccc(C(=O)Nc3cnc4[nH]nc(OC)c4c3)c2)cc1,100 nM,345 nm,73%,352 nm,> 95%,–,–,–,–,Drug metabolism [4]: 94%; Drug metabolism [5]: 92%
COc1ccc(/N=N\c2cccc(C(=O)Nc3cnc4[nH]nc(OC)c4c3)c2)cc1,–,–,–,–,–,450 nM,> 10 h,34%,–,T1/2 [8]: > 10 h
COc1n[nH]c2ncc(NC(=O)c3c(F)ccc(/N=N/c4ccc(F)cc4)c3F)cc12,2600 nM,338 nm,62%,335 nm,> 95%,–,–,–,–,Drug metabolism [4]: 58%; Drug metabolism [12]: 62%
COc1n[nH]c2ncc(NC(=O)c3c(F)ccc(/N=N\c4ccccc4F)c3F)cc12,–,–,–,–,–,660 nM,> 20 h,51%,5 h,Drug metabolism [14]: 50%
COc1n[nH]c2ncc(NC(=O)c3c(F)ccc(/N=N\c4ccccc4C)c3F)cc12,–,–,–,–,–,540 nM,> 70 h,–,> 24 h,Drug metabolism [15]: 62%
COc1n[nH]c2ncc(NC(=O)c3c(F)ccc(/N=N\c4ccc(F)cc4)c3F)cc12,–,–,–,–,–,8100 nM,> 20 h,60%,> 24 h,–
COc1n[nH]c2ncc(NC(=O)c3c(F)ccc(/N=N/c4ccc(C)cc4)c3F)cc12,32 nM,338 nm,84%,340 nm,> 95%,–,–,–,–,Drug metabolism [16]: 84%; Drug metabolism [17]: 80%
COc1n[nH]c2ncc(NC(=O)c3c(F)ccc(/N=N/c4ccccc4C)c3F)cc12,1700 nM,334 nm,77%,335 nm,> 95%,–,–,–,–,Drug metabolism [18]: 77%; Drug metabolism [19]: 60%
COc1n[nH]c2ncc(NC(=O)c3c(F)ccc(/N=N\c4ccccc4)c3F)cc12,–,–,–,–,–,157 nM,> 10 h,36%,–,Drug metabolism [20]: Metabolite_Detected; T1/2 [8]: 5.4 h; Drug metabolism [21]: Metabolite_Detected; inhibition [22]: inactive
